Experiment [1] is filed under the species Mus musculus. Nature of the experiment: Increase in ear thickness was determined in mice after 48 hr of application of compound at a concentration of 1.56 mmol to right ear. The class given is functional. In outline:
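Cross-reaction test in female BALB/c mice aged 6–7 weeks. Mice were sensitized on day 0 on the shaved lower abdomen with 15.6 mmol in acetone/olive oil 4:1 (100 μL). Four days later groups of 8 were challenged on the dorsal right ear with 1.56 mmol (25 μL). Ear thickness was measured by micrometer, and the increase taken at 48 h after challenge.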

Experiment [2] is filed under the species Mus musculus. The experiment is described as follows: Ear thickness increase measured at 48 hr after challenge in group II on Day 10. It counts as functional. In outline:
(§1)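 Female BALB/c mice aged 6–7 weeks, 8 per group. On day 0 each mouse was pretreated epicutaneously on the shaved abdomen with 15.6 mmol in acetone/olive oil 4:1 (100 μL). The same dose was given on day 4 to sensitize. On day 8 the dorsal right ear was challenged with 1.56 mmol in acetone:olive oil (25 μL). Ear thickness was read by micrometer on days 9–12, and the increase taken at 48 h after challenge.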

The species named for experiment [3] is Mus musculus. Nature of the experiment: Ear thickness increase measured at 48 hr after challenge in group III on Day 10. The class given is functional. In outline: as §1
For experiment [4], the species on record is Mus musculus. The experiment is described as follows: A challenge dose of 1.56 mmol (25 uL) was applied to right ear in group II. The class given is functional. A digest of the protocol: as §1
For experiment [5], the species on record is Mus musculus. Nature of the experiment: A challenge dose of 1.56 mmol (25 uL) was applied to right ear in group III on Day 8. It counts as functional. A digest of the protocol:
as §1

The species named for experiment [6] is Mus musculus. Nature of the experiment: Mice was pretreated with 15.6 mmol (100 uL) on shaved abdomen in group II on Day 0.
Experiment [7] is filed under the species Mus musculus. Nature of the experiment: Mice was sensitized with 15.6 mmol (100 uL) on shaved abdomen in group II on Day 4.
For experiment [8], the species on record is Mus musculus. The experiment is described as follows: Mice was pretreated with 15.6 mmol (100 uL) on shaved abdomen in group III on Day 0.
The species entered for experiment [9] is Mus musculus. The experiment is described as follows: Mice was sensitized with 15.6 mmol (100 uL) on shaved abdomen in group III on Day 4.

For `Oc1cccc(CCCCCC(F)(F)C(F)(F)C(F)(F)C(F)(F)C(F)(F)C(F)(F)F)c1O`, the Ear thickness in [1] came to 142 µm.

In turn, `CCCCCCCCCCCCCCCc1cccc(O)c1O` yielded an Ear thickness in [1] of 68.5 µm.

As for `Oc1cccc(CCCCCCCCCCCC(F)(F)C(F)(F)C(F)(F)C(F)(F)F)c1O`, the Ear thickness in experiment [2] amounted to 26 µm; in experiment [3] it was 15 µm; in [1], 162 µm. Besides, the Tolerance in experiment [4] was 10; in experiment [5], 9; in [6], 9; in experiment [7], 10; in experiment [8] it was 9; in [9], 9.
